Values after ≈ are worked out from the molar mass of the structure shown.
test system: Staphylococcus aureus; assay: Antibacterial activity against Staphylococcus aureus ATCC 25923 by broth microdilution method; assay type: functional; conditions: not given

| SMILES | IC50 | MIC |
| --- | --- | --- |
| COC(=O)[C@H](c1ccccc1)n1sc2ccccc2c1=O | 1.1 µg/mL (≈ 3.67 µM) | 1.5 µg/mL (≈ 5.01 µM) |
| CC(=O)Nc1ccccc1-n1sc2ccccc2c1=O | > 50 µg/mL | > 50 µg/mL |
| COC(=O)[C@H](C(C)C)n1sc2ccccc2c1=O | 2.4 µg/mL (≈ 9.05 µM) | 2.9 µg/mL (≈ 10.9 µM) |
| COC(=O)[C@H](C)NC(=O)[C@H](C)n1sc2ccccc2c1=O | 3.6 µg/mL (≈ 11.7 µM) | 7.5 µg/mL (≈ 24.3 µM) |
| COC(=O)[C@H](C)n1sc2ccccc2c1=O | 2 µg/mL (≈ 8.43 µM) | 3 µg/mL (≈ 12.6 µM) |
| O=c1c2ccccc2sn1-c1ccccc1Cl |  | 25 µg/mL (≈ 95.5 µM) |

test system: Staphylococcus aureus; assay: Antibacterial activity against gentamicin-resistant Staphylococcus aureus ATCC 33592 by broth microdilution method; assay type: functional; conditions: not given

| SMILES | MIC |
| --- | --- |
| O=c1c2ccccc2sn1-c1ccccc1Cl | 12.5 µg/mL (≈ 47.8 µM) |

test system: Pseudomonas aeruginosa; assay: Antibacterial activity against Pseudomonas aeruginosa ATCC BAA-427 by broth microdilution method; assay type: functional; conditions: not given
Procedure, shortened: (§1)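 Bacteria were tested by the NCCLS method in Mueller Hinton broth, with gentamicin and norfloxacin as reference drugs.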

| SMILES | IC50 | MIC |
| --- | --- | --- |
| COC(=O)[C@H](c1ccccc1)n1sc2ccccc2c1=O | > 50 µg/mL | > 50 µg/mL |
| CC(=O)Nc1ccccc1-n1sc2ccccc2c1=O | > 50 µg/mL | > 50 µg/mL |
| COC(=O)[C@H](C(C)C)n1sc2ccccc2c1=O | > 50 µg/mL | > 50 µg/mL |
| COC(=O)[C@H](C)NC(=O)[C@H](C)n1sc2ccccc2c1=O | > 50 µg/mL | > 50 µg/mL |
| COC(=O)[C@H](C)n1sc2ccccc2c1=O | > 50 µg/mL | > 50 µg/mL |
| O=c1c2ccccc2sn1-c1ccccc1Cl |  | > 50 µg/mL |

test system: Sporothrix schenckii; assay: Anti-fungal activity against Sporothrix schenckii after 48 hrs by broth microdilution method; assay type: functional; conditions: not given

| SMILES | IC50 | MIC |
| --- | --- | --- |
| COC(=O)[C@H](c1ccccc1)n1sc2ccccc2c1=O | > 50 µg/mL | > 50 µg/mL |
| CC(=O)Nc1ccccc1-n1sc2ccccc2c1=O | > 50 µg/mL | > 50 µg/mL |
| COC(=O)[C@H](C(C)C)n1sc2ccccc2c1=O | 2.5 µg/mL (≈ 9.42 µM) | 11.9 µg/mL (≈ 44.8 µM) |
| COC(=O)[C@H](C)NC(=O)[C@H](C)n1sc2ccccc2c1=O | > 50 µg/mL | > 50 µg/mL |
| COC(=O)[C@H](C)n1sc2ccccc2c1=O | 2.9 µg/mL (≈ 12.2 µM) | 12.2 µg/mL (≈ 51.4 µM) |
| O=c1c2ccccc2sn1-c1ccccc1Cl |  | 12.5 µg/mL (≈ 47.8 µM) |

test system: Klebsiella pneumoniae; assay: Antibacterial activity against Klebsiella pneumoniae ATCC 27736 by broth microdilution method; assay type: functional; conditions: not given; procedure, shortened: as §1

| SMILES | IC50 | MIC |
| --- | --- | --- |
| COC(=O)[C@H](c1ccccc1)n1sc2ccccc2c1=O | > 50 µg/mL | > 50 µg/mL |
| CC(=O)Nc1ccccc1-n1sc2ccccc2c1=O | > 50 µg/mL | > 50 µg/mL |
| COC(=O)[C@H](C(C)C)n1sc2ccccc2c1=O | > 50 µg/mL | > 50 µg/mL |
| COC(=O)[C@H](C)NC(=O)[C@H](C)n1sc2ccccc2c1=O | > 50 µg/mL | > 50 µg/mL |
| COC(=O)[C@H](C)n1sc2ccccc2c1=O | > 50 µg/mL | > 50 µg/mL |
| O=c1c2ccccc2sn1-c1ccccc1Cl |  | > 50 µg/mL |

test system: Staphylococcus aureus; assay: Antibacterial activity against Staphylococcus aureus ATCC 29213 by broth microdilution method; assay type: functional; conditions: not given

| SMILES | IC50 | MIC |
| --- | --- | --- |
| COC(=O)[C@H](c1ccccc1)n1sc2ccccc2c1=O | 13.5 µg/mL (≈ 45.1 µM) | 18.7 µg/mL (≈ 62.5 µM) |
| CC(=O)Nc1ccccc1-n1sc2ccccc2c1=O | > 50 µg/mL | > 50 µg/mL |
| COC(=O)[C@H](C(C)C)n1sc2ccccc2c1=O | 2.6 µg/mL (≈ 9.8 µM) | 4.6 µg/mL (≈ 17.3 µM) |
| COC(=O)[C@H](C)NC(=O)[C@H](C)n1sc2ccccc2c1=O | 3.5 µg/mL (≈ 11.4 µM) | 5.6 µg/mL (≈ 18.2 µM) |
| COC(=O)[C@H](C)n1sc2ccccc2c1=O | 6.4 µg/mL (≈ 27 µM) | 8.4 µg/mL (≈ 35.4 µM) |
| O=c1c2ccccc2sn1-c1ccccc1Cl |  | 12.5 µg/mL (≈ 47.8 µM) |

test system: Staphylococcus aureus; assay: Antibacterial activity against methicillin-resistant Staphylococcus aureus ATCC 700699 by broth microdilution method; assay type: functional; conditions: Mu50

| SMILES | IC50 | MIC |
| --- | --- | --- |
| COC(=O)[C@H](c1ccccc1)n1sc2ccccc2c1=O | 2.6 µg/mL (≈ 8.69 µM) | 4.2 µg/mL (≈ 14 µM) |
| CC(=O)Nc1ccccc1-n1sc2ccccc2c1=O | > 50 µg/mL | > 50 µg/mL |
| COC(=O)[C@H](C(C)C)n1sc2ccccc2c1=O | 0.82 µg/mL (≈ 3.09 µM) | 0.97 µg/mL (≈ 3.66 µM) |
| COC(=O)[C@H](C)NC(=O)[C@H](C)n1sc2ccccc2c1=O | 3.6 µg/mL (≈ 11.7 µM) | 7.5 µg/mL (≈ 24.3 µM) |
| COC(=O)[C@H](C)n1sc2ccccc2c1=O | 0.84 µg/mL (≈ 3.54 µM) | 0.87 µg/mL (≈ 3.67 µM) |
| O=c1c2ccccc2sn1-c1ccccc1Cl |  | 12.5 µg/mL (≈ 47.8 µM) |

test system: Escherichia coli; assay: Antibacterial activity against Escherichia coli ATCC 9637 by broth microdilution method; assay type: functional; conditions: W; procedure, shortened: as §1

| SMILES | IC50 | MIC |
| --- | --- | --- |
| COC(=O)[C@H](c1ccccc1)n1sc2ccccc2c1=O | > 50 µg/mL | > 50 µg/mL |
| CC(=O)Nc1ccccc1-n1sc2ccccc2c1=O | > 50 µg/mL | > 50 µg/mL |
| COC(=O)[C@H](C(C)C)n1sc2ccccc2c1=O | > 50 µg/mL | > 50 µg/mL |
| COC(=O)[C@H](C)NC(=O)[C@H](C)n1sc2ccccc2c1=O | > 50 µg/mL | > 50 µg/mL |
| COC(=O)[C@H](C)n1sc2ccccc2c1=O | > 50 µg/mL | > 50 µg/mL |
| O=c1c2ccccc2sn1-c1ccccc1Cl |  | > 50 µg/mL |

test system: Plasmodium falciparum; assay: Antimalarial activity against chloroquine-sensitive Plasmodium falciparum 3D7 after 72 hrs by SYBR Green-1 staining based fluorescence assay; assay type: functional; conditions: 3D7, 72 h

| SMILES | IC50 |
| --- | --- |
| COC(=O)[C@H](c1ccccc1)n1sc2ccccc2c1=O | > 2000 nM |
| CC(=O)Nc1ccccc1-n1sc2ccccc2c1=O | > 2000 nM |
| COC(=O)[C@H](C(C)C)n1sc2ccccc2c1=O | > 2000 nM |
| COC(=O)[C@H](C)NC(=O)[C@H](C)n1sc2ccccc2c1=O | > 2000 nM |
| COC(=O)[C@H](C)n1sc2ccccc2c1=O | > 2000 nM |
| O=c1c2ccccc2sn1-c1ccccc1Cl | > 2000 nM |

test system: Aspergillus fumigatus; assay: Anti-fungal activity against Aspergillus fumigatus after 48 hrs by broth microdilution method; assay type: functional; conditions: not given

| SMILES | IC50 | MIC |
| --- | --- | --- |
| COC(=O)[C@H](c1ccccc1)n1sc2ccccc2c1=O | > 50 µg/mL | > 50 µg/mL |
| CC(=O)Nc1ccccc1-n1sc2ccccc2c1=O | > 50 µg/mL | > 50 µg/mL |
| COC(=O)[C@H](C(C)C)n1sc2ccccc2c1=O |  | 12.5 µg/mL (≈ 47.1 µM) |
| COC(=O)[C@H](C)NC(=O)[C@H](C)n1sc2ccccc2c1=O | > 50 µg/mL | > 50 µg/mL |
| COC(=O)[C@H](C)n1sc2ccccc2c1=O |  | 25 µg/mL (≈ 105 µM) |
| O=c1c2ccccc2sn1-c1ccccc1Cl |  | 25 µg/mL (≈ 95.5 µM) |

test system: Cryptococcus neoformans; assay: Anti-fungal activity against Cryptococcus neoformans after 48 hrs by broth microdilution method; assay type: functional; conditions: not given

| SMILES | IC50 | MIC |
| --- | --- | --- |
| COC(=O)[C@H](c1ccccc1)n1sc2ccccc2c1=O | > 50 µg/mL | > 50 µg/mL |
| CC(=O)Nc1ccccc1-n1sc2ccccc2c1=O | > 50 µg/mL | > 50 µg/mL |
| COC(=O)[C@H](C(C)C)n1sc2ccccc2c1=O | 2.5 µg/mL (≈ 9.42 µM) | 4.5 µg/mL (≈ 17 µM) |
| COC(=O)[C@H](C)NC(=O)[C@H](C)n1sc2ccccc2c1=O | > 50 µg/mL | > 50 µg/mL |
| COC(=O)[C@H](C)n1sc2ccccc2c1=O | 1.4 µg/mL (≈ 5.9 µM) | 2 µg/mL (≈ 8.43 µM) |
| O=c1c2ccccc2sn1-c1ccccc1Cl |  | 12.5 µg/mL (≈ 47.8 µM) |

test system: Trichophyton mentagrophytes; assay: Anti-fungal activity against Trichophyton mentagrophytes after 48 hrs by broth microdilution method; assay type: functional; conditions: not given

| SMILES | IC50 | MIC |
| --- | --- | --- |
| COC(=O)[C@H](c1ccccc1)n1sc2ccccc2c1=O | > 50 µg/mL | > 50 µg/mL |
| CC(=O)Nc1ccccc1-n1sc2ccccc2c1=O | > 50 µg/mL | > 50 µg/mL |
| COC(=O)[C@H](C(C)C)n1sc2ccccc2c1=O | 1.7 µg/mL (≈ 6.41 µM) | 2.4 µg/mL (≈ 9.05 µM) |
| COC(=O)[C@H](C)NC(=O)[C@H](C)n1sc2ccccc2c1=O | > 50 µg/mL | > 50 µg/mL |
| COC(=O)[C@H](C)n1sc2ccccc2c1=O | 11.4 µg/mL (≈ 48 µM) | 12 µg/mL (≈ 50.6 µM) |
| O=c1c2ccccc2sn1-c1ccccc1Cl |  | 12.5 µg/mL (≈ 47.8 µM) |

test system: Candida albicans; assay: Anti-fungal activity against Candida albicans after 48 hrs by broth microdilution method; assay type: functional; conditions: not given

| SMILES | IC50 | MIC |
| --- | --- | --- |
| COC(=O)[C@H](c1ccccc1)n1sc2ccccc2c1=O | > 50 µg/mL | > 50 µg/mL |
| CC(=O)Nc1ccccc1-n1sc2ccccc2c1=O | > 50 µg/mL | > 50 µg/mL |
| COC(=O)[C@H](C(C)C)n1sc2ccccc2c1=O | 1.2 µg/mL (≈ 4.52 µM) | 2.3 µg/mL (≈ 8.67 µM) |
| COC(=O)[C@H](C)NC(=O)[C@H](C)n1sc2ccccc2c1=O | > 50 µg/mL | > 50 µg/mL |
| COC(=O)[C@H](C)n1sc2ccccc2c1=O | 1.9 µg/mL (≈ 8.01 µM) | 2.7 µg/mL (≈ 11.4 µM) |
| O=c1c2ccccc2sn1-c1ccccc1Cl |  | 25 µg/mL (≈ 95.5 µM) |

test system: Candida parapsilosis; assay: Anti-fungal activity against Candida parapsilosis ATCC 22019 after 48 hrs by broth microdilution method; assay type: functional; conditions: Lodderomyces parapsilosis, ATCC 22019, 48 h

| SMILES | IC50 | MIC |
| --- | --- | --- |
| COC(=O)[C@H](c1ccccc1)n1sc2ccccc2c1=O | > 50 µg/mL | > 50 µg/mL |
| CC(=O)Nc1ccccc1-n1sc2ccccc2c1=O | > 50 µg/mL | > 50 µg/mL |
| COC(=O)[C@H](C(C)C)n1sc2ccccc2c1=O | 1.6 µg/mL (≈ 6.03 µM) | 3.1 µg/mL (≈ 11.7 µM) |
| COC(=O)[C@H](C)NC(=O)[C@H](C)n1sc2ccccc2c1=O | > 50 µg/mL | > 50 µg/mL |
| COC(=O)[C@H](C)n1sc2ccccc2c1=O |  | 12.5 µg/mL (≈ 52.7 µM) |
| O=c1c2ccccc2sn1-c1ccccc1Cl |  | 25 µg/mL (≈ 95.5 µM) |

Source: ChEMBL document CHEMBL3994637, “Broad spectrum anti-infective properties of benzisothiazolones and the parallels in their anti-bacterial and anti-fungal effects” (Bioorg Med Chem Lett, 2017)
